Measurements published in ChEMBL document CHEMBL1759910, “Imidazopyridine CB2 agonists: optimization of CB2/CB1 selectivity and implications for in vivo analgesic efficacy” (Bioorg Med Chem Lett, 2011).
pIC50, pKi: −log10 of the molar value. Blank lines part the entries; values can stand above or below the compound they belong to. The source made the active and inactive calls.

Columns and labels:
Cannabinoid receptor 2 [1] = target: T1, Cannabinoid receptor 2 (Homo sapiens, UniProt P34972); assay: Agonist activity at human CB2 receptor expressed in CHO-K1 cells assessed as inhibition of forskolin-stimulated cAMP level; type: functional, cell-based
Procedure, shortened: (§1)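 Receptor (human or rat CB1 or CB2) expressed in CHO-K1 cells, 1000 cells per well, added to compound and incubated at room temperature for 15 min. Read-out is IC50 with Emax.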

Cannabinoid receptor 2 [2] = target: T1, Cannabinoid receptor 2; assay: Agonist activity at human CB2 receptor expressed in CHO-K1 cells assessed as inhibition of forskolin-stimulated cAMP level relative to control; type: functional, cell-based; procedure, shortened: as §1
Cannabinoid receptor 1 [3] = target: T2, Cannabinoid receptor 1 (Homo sapiens, UniProt P21554); assay: Agonist activity at human CB1 receptor expressed in CHO-K1 cells assessed as inhibition of forskolin-stimulated cAMP level; type: functional, cell-based; procedure, shortened: as §1
[4] = Plasma protein binding in rat assessed as fraction unbound; type: ADME, cell-free
Procedure, shortened: (§2)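 Free fraction in rat plasma measured by ultrafiltration or equilibrium dialysis after incubation with rat plasma.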

Cannabinoid receptor 1 [5] = target: T2, Cannabinoid receptor 1; assay: Binding affinity to human CB1 receptor
Cannabinoid receptor 2 [6] = target: T1, Cannabinoid receptor 2; assay: Binding affinity to human CB2 receptor
Cannabinoid receptor 1 [7] = target: T2, Cannabinoid receptor 1; assay: Agonist activity at human CB1 receptor expressed in CHO-K1 cells assessed as inhibition of forskolin-stimulated cAMP level relative to control; type: functional, cell-based; procedure, shortened: as §1
[8] = Plasma protein binding in rat; type: ADME, cell-free; settings: read-out: PPB (converted); procedure, shortened: as §2
Cannabinoid receptor 1 [9] = target: Cannabinoid receptor 1 (Rattus norvegicus, UniProt P20272); assay: Agonist activity at rat CB1 receptor expressed in CHO-K1 cells assessed as inhibition of forskolin-stimulated cAMP level; type: functional, cell-based; procedure, shortened: as §1
Cannabinoid receptor 2 [10] = target: T3, Cannabinoid receptor 2 (Rattus norvegicus, UniProt Q9QZN9); assay: Agonist activity at rat CB2 receptor expressed in CHO-K1 cells assessed as inhibition of forskolin-stimulated cAMP level; type: functional, cell-based; procedure, shortened: as §1
T3 sequence (Q9QZN9 whole entry): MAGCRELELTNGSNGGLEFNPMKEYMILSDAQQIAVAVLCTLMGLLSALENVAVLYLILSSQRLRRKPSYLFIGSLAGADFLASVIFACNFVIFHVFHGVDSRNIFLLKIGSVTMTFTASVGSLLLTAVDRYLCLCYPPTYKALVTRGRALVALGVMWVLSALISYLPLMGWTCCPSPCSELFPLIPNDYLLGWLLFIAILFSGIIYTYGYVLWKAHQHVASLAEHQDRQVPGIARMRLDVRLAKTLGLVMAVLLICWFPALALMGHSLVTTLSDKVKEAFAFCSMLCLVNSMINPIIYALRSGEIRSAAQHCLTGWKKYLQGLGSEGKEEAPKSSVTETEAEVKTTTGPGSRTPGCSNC

[11] = Drug level in cerebrospinal fluid of Lewis rat complete Freund's adjuvant-induced hyperalgesia model at 100 mg/kg, po and sc at 120 mins; type: ADME, organism-based; parameters: dose 100 mg/kg, route oral; settings: read-out: Drug uptake
Procedure, shortened: (§3)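 Rats with CFA-induced hyperalgesia dosed orally or subcutaneously at 100 mpk. Naproxen 20 mg/kg and vehicle served as controls. Paw withdrawal threshold read at baseline, after CFA, and post-dose (30, 60 or 120 min). Plasma, brain and CSF drug levels measured at the 60 or 120 min post-dose timepoint.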

[12] = Plasma concentration in Lewis rat complete Freund's adjuvant-induced hyperalgesia model at 100 mg/kg, po and sc at 120 mins; type: ADME, organism-based; parameters: dose 100 mg/kg, route oral; procedure, shortened: as §3
Rattus norvegicus [13] = assay: Analgesic activity in Lewis rat complete Freund's adjuvant-induced hyperalgesia model assessed as reversal in paw withdrawal threshold at 100 mg/kg, po and sc; type: functional, organism-based; parameters: dose 100 mg/kg; procedure, shortened: as §3
[14] = target: T4, Cannabinoid receptor 2 (Rattus norvegicus) (UniProt Q9QZN9); assay: Agonist activity at rat CB2 receptor expressed in CHO-K1 cells assessed as inhibition of forskolin-stimulated cAMP level relative to control; type: functional, cell-based; procedure, shortened: as §1
T4 sequence (whole entry): T3 sequence (Q9QZN9 whole entry)

[15] = Drug level in brain of Lewis rat complete Freund's adjuvant-induced hyperalgesia model at 100 mg/kg, po and sc at 120 mins; type: ADME, organism-based; parameters: dose 100 mg/kg, route oral; settings: read-out: Drug uptake; procedure, shortened: as §3
[16] = target: Cannabinoid receptor 1 (Rattus norvegicus) (UniProt P20272); assay: Agonist activity at rat CB1 receptor expressed in CHO-K1 cells assessed as inhibition of forskolin-stimulated cAMP level relative to control; type: functional, cell-based; procedure, shortened: as §1
[17] = Drug level in cerebrospinal fluid of Lewis rat complete Freund's adjuvant-induced hyperalgesia model at 100 mg/kg, po and sc at 60 mins; type: ADME, organism-based; parameters: dose 100 mg/kg, route oral; settings: read-out: Drug uptake; procedure, shortened: as §3
[18] = Plasma concentration in Lewis rat complete Freund's adjuvant-induced hyperalgesia model at 100 mg/kg, po and sc at 60 mins; type: ADME, organism-based; parameters: dose 100 mg/kg, route oral; procedure, shortened: as §3
Rattus norvegicus [19] = assay: Neurotoxicity in rat assessed as impairment of motor co-ordination at 100 mg/kg, po by rotarod method; type: toxicity, organism-based; parameters: dose 100 mg/kg, route oral; settings: in vivo
[20] = Drug level in brain of Lewis rat complete Freund's adjuvant-induced hyperalgesia at 100 mg/kg, po and sc at 60 mins; type: ADME, organism-based; parameters: dose 100 mg/kg, route oral; settings: read-out: Drug uptake; procedure, shortened: as §3

T1 sequence (P34972 whole entry): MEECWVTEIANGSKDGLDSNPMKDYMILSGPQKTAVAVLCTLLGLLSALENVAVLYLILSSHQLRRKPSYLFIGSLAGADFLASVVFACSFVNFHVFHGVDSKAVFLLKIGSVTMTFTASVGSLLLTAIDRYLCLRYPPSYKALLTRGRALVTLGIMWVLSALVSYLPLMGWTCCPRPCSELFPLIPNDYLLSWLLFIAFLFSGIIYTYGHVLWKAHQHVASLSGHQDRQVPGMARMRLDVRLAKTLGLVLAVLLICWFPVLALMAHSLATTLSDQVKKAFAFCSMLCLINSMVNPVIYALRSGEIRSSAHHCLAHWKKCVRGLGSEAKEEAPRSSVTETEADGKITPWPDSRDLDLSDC
T2 sequence (P21554 whole entry): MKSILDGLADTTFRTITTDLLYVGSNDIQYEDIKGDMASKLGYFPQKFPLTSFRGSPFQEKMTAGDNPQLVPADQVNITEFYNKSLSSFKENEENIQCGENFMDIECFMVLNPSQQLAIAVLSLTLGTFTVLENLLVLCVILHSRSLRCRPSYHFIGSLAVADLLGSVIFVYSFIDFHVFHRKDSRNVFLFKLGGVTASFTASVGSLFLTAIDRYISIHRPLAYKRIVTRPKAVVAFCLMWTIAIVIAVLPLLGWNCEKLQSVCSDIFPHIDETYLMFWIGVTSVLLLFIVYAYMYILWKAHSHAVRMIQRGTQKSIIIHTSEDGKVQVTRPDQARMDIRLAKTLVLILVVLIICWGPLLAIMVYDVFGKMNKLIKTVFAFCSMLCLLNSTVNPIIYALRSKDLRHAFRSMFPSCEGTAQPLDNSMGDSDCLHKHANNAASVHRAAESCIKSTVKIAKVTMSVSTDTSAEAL
Cannabinoid receptor 1 (Rattus norvegicus, UniProt P20272), sequence (P20272 whole entry): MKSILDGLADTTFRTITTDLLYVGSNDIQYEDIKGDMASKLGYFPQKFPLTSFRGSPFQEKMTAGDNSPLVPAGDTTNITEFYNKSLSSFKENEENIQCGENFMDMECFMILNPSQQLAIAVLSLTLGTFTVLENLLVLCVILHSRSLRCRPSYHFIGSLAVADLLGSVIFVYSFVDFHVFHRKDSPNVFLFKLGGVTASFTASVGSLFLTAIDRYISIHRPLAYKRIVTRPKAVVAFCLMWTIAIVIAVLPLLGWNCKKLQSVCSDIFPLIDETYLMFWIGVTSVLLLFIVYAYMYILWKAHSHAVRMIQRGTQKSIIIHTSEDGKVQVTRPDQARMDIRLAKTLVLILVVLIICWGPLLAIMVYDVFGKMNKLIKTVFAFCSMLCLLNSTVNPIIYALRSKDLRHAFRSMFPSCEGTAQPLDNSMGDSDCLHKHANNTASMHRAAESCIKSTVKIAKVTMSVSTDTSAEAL
Cannabinoid receptor 1 (Rattus norvegicus), sequence (P20272 whole entry): as above

pIC50 (Cannabinoid receptor 2 [1]): 6.86 | Emax (Cannabinoid receptor 2 [2]): 94% | pIC50 (Cannabinoid receptor 1 [3]): < 4.77 | fraction unbound [4]: 0.18
Compound: O=C(N[C@H](c1ccccn1)C(F)(F)F)c1nc(N2CCOCC2)c2cnccn12

pIC50 (Cannabinoid receptor 2 [1]): 7.16 | Emax (Cannabinoid receptor 2 [2]): 98% | pIC50 (Cannabinoid receptor 1 [3]): < 4.77 | fraction unbound [4]: 0.25
Compound: O=C(NC(c1cccnc1)C(F)(F)F)c1nc(N2CCOCC2)c2cnccn12 (stereo not given)

Compound: O=C(NC(C1CC1)C1CC1)c1nc(C2CC2)n2ccccc12
pIC50 (Cannabinoid receptor 2 [1]): 8.15 | Emax (Cannabinoid receptor 2 [2]): 99% | pIC50 (Cannabinoid receptor 1 [3]): < 4.77 | fraction unbound [4]: 0.03

Compound: COc1ccc2c(c1)c(CCN1CCOCC1)c(C)n2C(=O)c1cccc(Cl)c1Cl
pKi (Cannabinoid receptor 1 [5]): 5.70 | pKi (Cannabinoid receptor 2 [6]): 8.00

Compound: O=C(N[C@H](c1ccccn1)C(F)(F)F)c1nc(N2CCOCC2)n2ccccc12
pIC50 (Cannabinoid receptor 2 [1]): 7.68 | Emax (Cannabinoid receptor 2 [2]): 97% | Emax (Cannabinoid receptor 1 [7]): 55% | pIC50 (Cannabinoid receptor 1 [3]): 6.15 | fraction unbound [4]: 0.1

Compound: O=C(c1cccc(Cl)c1Cl)c1nc(CN2CCC(F)(F)CC2)c2ccccn12
pIC50 (Cannabinoid receptor 2 [1]): 9.52 | Emax (Cannabinoid receptor 2 [2]): 110% | Emax (Cannabinoid receptor 1 [7]): 101% | pIC50 (Cannabinoid receptor 1 [3]): 7.05

pIC50 (Cannabinoid receptor 2 [1]): 7.04 | Emax (Cannabinoid receptor 2 [2]): 96% | pIC50 (Cannabinoid receptor 1 [3]): < 4.77 | fraction unbound [4]: 0.03
Compound: O=C(NC(c1ccncc1)c1ccc(F)cc1)c1nc(N2CCC(F)(F)C2)c2cnccn12 (stereo not given)

Compound: O=C(NCC1(CO)CCCC1)c1nc(N2CCOCC2)n2ccccc12
fraction unbound [8]: 0.16 | pIC50 (Cannabinoid receptor 2 [1]): 7.48 | Emax (Cannabinoid receptor 2 [2]): 99% | pIC50 (Cannabinoid receptor 1 [9]): < 4.77 | pIC50 (Cannabinoid receptor 2 [10]): 7.24 | concentration at 2 h [11]: 300 nM | concentration at 2 h [12]: 4300 nM | pIC50 (Cannabinoid receptor 1 [3]): < 4.77 | Activity (Rattus norvegicus [13]): inactive | Emax [14]: 87% | fraction unbound [4]: 0.16 | concentration at 2 h [15]: 1300 nM

Compound: C[C@@H](NC(=O)c1nc(N2CCC(F)(F)CC2)c2cnccn12)C(C)(C)C
pIC50 (Cannabinoid receptor 2 [1]): 7.44 | Emax (Cannabinoid receptor 2 [2]): 99% | pIC50 (Cannabinoid receptor 1 [3]): < 4.77 | fraction unbound [4]: 0.06

Compound: O=C(Nc1cccc(C(F)(F)F)n1)c1nc(CN2CCC(F)(F)CC2)c2ccccn12
pIC50 (Cannabinoid receptor 2 [1]): 8.77 | Emax (Cannabinoid receptor 2 [2]): 98% | Emax (Cannabinoid receptor 1 [7]): 100% | pIC50 (Cannabinoid receptor 1 [3]): 6.46

Compound: CC(C)(C)CNC(=O)c1nc(C2CC2)n2ccccc12
pIC50 (Cannabinoid receptor 2 [1]): 7.68 | Emax (Cannabinoid receptor 2 [2]): 97% | pIC50 (Cannabinoid receptor 1 [3]): < 4.77 | fraction unbound [4]: 0.05

Compound: O=C(c1cccc(Cl)c1Cl)c1nc(CN2CCOCC2)c2ccccn12
fraction unbound [8]: 0.24 | Emax [16]: 104% | pIC50 (Cannabinoid receptor 2 [1]): 8.30 | Emax (Cannabinoid receptor 2 [2]): 94% | pIC50 (Cannabinoid receptor 1 [9]): 5.97 | pIC50 (Cannabinoid receptor 2 [10]): 7.96 | concentration at 1 h [17]: 110 nM | Emax (Cannabinoid receptor 1 [7]): 66% | pIC50 (Cannabinoid receptor 1 [3]): 5.59 | Activity (Rattus norvegicus [13]): Dose-dependent effect | concentration at 1 h [18]: 4500 nM | Activity (Rattus norvegicus [19]): Toxic | Emax [14]: 87% | fraction unbound [4]: 0.24 | concentration at 1 h [20]: 5400 nM

Compound: O=C(Nc1cccc(C(F)(F)F)n1)c1nc(CN2CCS(=O)(=O)CC2)c2ccccn12
pIC50 (Cannabinoid receptor 2 [1]): 7.36 | Emax (Cannabinoid receptor 2 [2]): 80% | Emax (Cannabinoid receptor 1 [7]): 54% | pIC50 (Cannabinoid receptor 1 [3]): 4.90 | fraction unbound [4]: 0.11

Compound: O=C(NCC1(CO)CCCC1)c1nc(CN2CCC(F)(F)CC2)n2ccccc12
pIC50 (Cannabinoid receptor 2 [1]): 8.52 | Emax (Cannabinoid receptor 2 [2]): 88% | Emax (Cannabinoid receptor 1 [7]): 99% | pIC50 (Cannabinoid receptor 1 [3]): 7.17

Compound: O=C(c1cccc(F)c1C(F)(F)F)c1nc(CN2CCOCC2)c2ccccn12
pIC50 (Cannabinoid receptor 2 [1]): 9.15 | Emax (Cannabinoid receptor 2 [2]): 98% | Emax (Cannabinoid receptor 1 [7]): 97% | pIC50 (Cannabinoid receptor 1 [3]): 5.65 | fraction unbound [4]: 0.03
